# pIC50: −log10 of the molar value. The source made the active and inactive calls. The calls are words filed in the database; no cut-off is given here.
# Assays:
# Cholinesterase [1] = target: T1, Cholinesterase (Homo sapiens, UniProt P06276); assay: Inhibition of recombinant human BuChE using butyrylthiocholine iodide as substrate preincubated for 5 mins followed by substrate addition and measured for 5 mins by Ellman's method
# Acetylcholinesterase = Acetylcholinesterase (Homo sapiens, UniProt P22303); assay: Inhibition of recombinant human AChE using acetylthiocholine iodide as substrate preincubated for 5 mins followed by substrate addition and measured for 5 mins by Ellman's method
# Cholinesterase [2] = target: T1, Cholinesterase; assay: Potency index, ratio of donepezil IC50 to test compound IC50 for recombinant human BuChE
# Cholinesterase [3] = target: T1, Cholinesterase; assay: Mixed-type inhibition of recombinant human BuChE using varying levels of butyrylthiocholine iodide as substrate by Lineweaver-burk plot analysis
# Homo sapiens = species: Homo sapiens; assay: Selectivity ratio of IC50 for recombinant human AChE to IC50 for recombinant human BuChE
# SH-SY5Y [4] = assay: Cytotoxicity against human SH-SY5Y cells assessed as reduction in cell viability at BuChE IC50 after 24 hrs by XTT assay; type: cell-based
# Summary of the method: (§1)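 SH-SY5Y human neuroblastoma cells were treated with seven concentrations of each compound. Viability was read by XTT colorimetric assay after a 24 h or 120 h recovery period.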
# SH-SY5Y [5] = assay: Cytotoxicity against human SH-SY5Y cells assessed as reduction in cell viability at 40 uM after 24 hrs by XTT assay; type: cell-based
# SH-SY5Y [6] = assay: Cytotoxicity against human SH-SY5Y cells assessed as reduction in cell viability at BuChE IC50 after 120 hrs by XTT assay; type: cell-based; summary of the method: as §1
# SH-SY5Y [7] = assay: Cytotoxicity against human SH-SY5Y cells assessed as reduction in cell viability at 80 uM after 24 hrs by XTT assay; type: cell-based
# SH-SY5Y [8] = assay: Cytotoxicity against human SH-SY5Y cells assessed as reduction in cell viability at 2.5 uM after 24 hrs by XTT assay; type: cell-based
# SH-SY5Y [9] = assay: Cytotoxicity against human SH-SY5Y cells assessed as reduction in cell viability at 39.6 nM after 24 hrs by XTT assay; type: cell-based; settings: 0.0396 µM
# T1 sequence (P06276 whole entry): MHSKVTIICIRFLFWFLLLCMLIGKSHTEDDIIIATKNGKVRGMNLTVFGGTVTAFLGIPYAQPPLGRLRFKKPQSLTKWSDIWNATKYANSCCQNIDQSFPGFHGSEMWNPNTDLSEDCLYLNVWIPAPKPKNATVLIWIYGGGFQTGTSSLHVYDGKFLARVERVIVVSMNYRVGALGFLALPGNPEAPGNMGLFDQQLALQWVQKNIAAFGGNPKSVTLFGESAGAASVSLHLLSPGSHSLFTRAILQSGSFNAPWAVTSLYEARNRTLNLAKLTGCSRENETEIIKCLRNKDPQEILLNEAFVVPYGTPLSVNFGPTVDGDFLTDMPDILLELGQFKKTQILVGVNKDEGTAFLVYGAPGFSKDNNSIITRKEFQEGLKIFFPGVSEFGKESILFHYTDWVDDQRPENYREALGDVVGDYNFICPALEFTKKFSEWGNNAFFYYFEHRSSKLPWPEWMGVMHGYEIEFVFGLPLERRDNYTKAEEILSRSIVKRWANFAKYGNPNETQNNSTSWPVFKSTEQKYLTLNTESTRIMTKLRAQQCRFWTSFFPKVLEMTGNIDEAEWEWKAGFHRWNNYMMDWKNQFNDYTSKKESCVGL
# Sequence of Acetylcholinesterase (P22303 whole entry): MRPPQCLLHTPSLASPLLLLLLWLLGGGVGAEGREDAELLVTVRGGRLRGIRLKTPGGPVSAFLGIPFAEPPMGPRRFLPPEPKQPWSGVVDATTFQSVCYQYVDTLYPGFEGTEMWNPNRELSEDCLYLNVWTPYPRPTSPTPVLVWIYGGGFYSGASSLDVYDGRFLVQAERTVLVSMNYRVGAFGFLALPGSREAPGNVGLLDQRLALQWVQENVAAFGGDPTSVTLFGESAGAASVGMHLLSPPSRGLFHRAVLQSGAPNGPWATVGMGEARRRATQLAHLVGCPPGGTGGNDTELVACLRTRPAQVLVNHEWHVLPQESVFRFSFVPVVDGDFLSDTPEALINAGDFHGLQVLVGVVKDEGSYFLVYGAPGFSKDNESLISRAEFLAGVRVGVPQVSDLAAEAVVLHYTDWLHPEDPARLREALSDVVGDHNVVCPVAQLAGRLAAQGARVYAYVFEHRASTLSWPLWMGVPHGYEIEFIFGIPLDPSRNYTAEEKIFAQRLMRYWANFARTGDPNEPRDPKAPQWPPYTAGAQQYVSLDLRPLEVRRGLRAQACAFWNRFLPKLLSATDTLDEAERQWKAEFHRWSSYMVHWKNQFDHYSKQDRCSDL
Structure (SMILES),pIC50 (Cholinesterase [1]),pIC50 (Acetylcholinesterase),Activity (SH-SY5Y [4]),also measured
c1ccc(CN2CCC(Cn3cc(CSc4nc5ccccc5[nH]4)nn3)CC2)cc1,7.19,5.13,–,–
COc1cc2c(cc1OC)C(=O)C(Cc1cn(CC3CCN(Cc4ccccc4)CC3)nn1)C2 (stereo not drawn),< 5.00,5.31,–,–
CC(=O)N[C@@H](Cn1cc(-c2ccccc2)nn1)C(=O)NCC1CCN(Cc2ccccc2)CC1,9.77,< 5.00,Non-Toxic,Ratio IC50 (Cholinesterase [2]): 53000; inhibition (Cholinesterase [3]): Active; Ratio IC50 (Homo sapiens): > 58000
N[C@@H](CCCCn1cc(-c2ccccc2)nn1)C(=O)NCC1CCN(Cc2ccccc2)CC1,6.01,< 5.00,Non-Toxic,Activity (SH-SY5Y [5]): Toxic; Activity (SH-SY5Y [6]): Non-Toxic
CCOc1ccc2[nH]c(SCc3cn(CC4CCN(Cc5ccccc5)CC4)nn3)nc2c1,5.72,5.16,–,–
O=C(Cc1c[nH]c2ccccc12)NCc1cn(CC2CCN(Cc3ccccc3)CC2)nn1,5.28,< 5.00,–,–
CC(=O)N[C@@H](CCCCn1cc(-c2ccccc2)nn1)C(=O)NCC1CCN(Cc2ccccc2)CC1,5.99,< 5.00,Non-Toxic,Activity (SH-SY5Y [7]): Toxic; Activity (SH-SY5Y [8]): Toxic; Ratio IC50 (Cholinesterase [2]): 9; Activity (SH-SY5Y [6]): Non-Toxic
COc1cc2ncnc(NCc3cn(CC4CCN(Cc5ccccc5)CC4)nn3)c2cc1OC,< 5.00,5.40,–,–
c1ccc(CN2CCC(Cn3cc(CNc4ncnc5ccccc45)nn3)CC2)cc1,5.53,5.37,–,–
N[C@@H](Cn1cc(-c2ccccc2)nn1)C(=O)NCC1CCN(Cc2ccccc2)CC1,8.00,< 5.00,Non-Toxic,Activity (SH-SY5Y [6]): Non-Toxic; Activity (SH-SY5Y [9]): Toxic; inhibition (Cholinesterase [3]): Active
O=C1c2ccccc2C(=O)N1Cc1cn(CC2CCN(Cc3ccccc3)CC2)nn1,< 5.00,5.31,–,–

# — ChEMBL document CHEMBL4422687, “Highly potent and selective aryl-1,2,3-triazolyl benzylpiperidine inhibitors toward butyrylcholinesterase in Alzheimer's disease” (Bioorg Med Chem, 2019)
